ChEMBL document CHEMBL1938365, “Design and synthesis of novel small-molecule inhibitors of the hypoxia inducible factor pathway” (J Med Chem, 2011)
The source made the active and inactive calls. The calls are words filed in the database; no cut-off is given here.

How the values were obtained:
[1] = target: Hypoxia-inducible factor 1-alpha (Homo sapiens) (UniProt Q16665); experiment: Inhibition of hypoxia-induced HIF1alpha accumulation in human LN229 cells at 20 uM after 1 hr preincubation measured after 24 hrs by Western blot analysis; assay type: functional, cell-based; conditions: LN-229
Summary of the method: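 Western blot for HIF-1α in LN229 cells after 1 h pretreatment with inhibitor at 20 μM final (bortezomib control 100 nM), followed by 24 h in normoxia or hypoxia.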

[2] = target: T1, Hypoxia inducible factors; HIF-1-alpha, HIF-2-alpha (Homo sapiens, UniProt Q16665+Q99814); experiment: Inhibition of HIF1 in human LN229 cells at 10 uM after 1 hr preincubation under hypoxic condition measured after 24 hrs by luciferase reporter gene assay; assay type: cell-based
Summary of the method: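 LN229 glioma cells stably transfected with VEGF promoter-luciferase (LN229-VEGF-Luc) were pretreated 1 h in normoxia with 10 μM (final) compound, then kept 24 h in normoxia or hypoxia. Luciferase was read as relative light units against vehicle control; triplicates, mean ± standard deviation.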

[3] = target: T1, Hypoxia inducible factors; HIF-1-alpha, HIF-2-alpha; experiment: Inhibition of HIF1 in human LN229 cells after 1 hr preincubation under hypoxic condition measured after 24 hrs by luciferase reporter gene assay; assay type: cell-based
Summary of the method: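 LN229-HRELux human glioma cells stably carry a luciferase reporter driven by six VEGF-derived HIF response elements. Cells were seeded at 3 × 10^4 per well and held 24 h in normoxia, then pretreated 1 h with compound at 0, 1, 5, 10 or 25 μM (vehicle 1% DMSO). They were then moved to hypoxia (1% O2) for 24 h, lysed and read for luciferase. Reference inhibitor ran alongside; quadruplicate wells; IC50 from concentration curve.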

LN229 = experiment: Ratio of KCN-1 IC50 to compound IC50 for HIF1 in human LN229 cells under hypoxic condition; assay type: cell-based

Sequence of Hypoxia-inducible factor 1-alpha (Homo sapiens) (Q16665 whole entry, looked up): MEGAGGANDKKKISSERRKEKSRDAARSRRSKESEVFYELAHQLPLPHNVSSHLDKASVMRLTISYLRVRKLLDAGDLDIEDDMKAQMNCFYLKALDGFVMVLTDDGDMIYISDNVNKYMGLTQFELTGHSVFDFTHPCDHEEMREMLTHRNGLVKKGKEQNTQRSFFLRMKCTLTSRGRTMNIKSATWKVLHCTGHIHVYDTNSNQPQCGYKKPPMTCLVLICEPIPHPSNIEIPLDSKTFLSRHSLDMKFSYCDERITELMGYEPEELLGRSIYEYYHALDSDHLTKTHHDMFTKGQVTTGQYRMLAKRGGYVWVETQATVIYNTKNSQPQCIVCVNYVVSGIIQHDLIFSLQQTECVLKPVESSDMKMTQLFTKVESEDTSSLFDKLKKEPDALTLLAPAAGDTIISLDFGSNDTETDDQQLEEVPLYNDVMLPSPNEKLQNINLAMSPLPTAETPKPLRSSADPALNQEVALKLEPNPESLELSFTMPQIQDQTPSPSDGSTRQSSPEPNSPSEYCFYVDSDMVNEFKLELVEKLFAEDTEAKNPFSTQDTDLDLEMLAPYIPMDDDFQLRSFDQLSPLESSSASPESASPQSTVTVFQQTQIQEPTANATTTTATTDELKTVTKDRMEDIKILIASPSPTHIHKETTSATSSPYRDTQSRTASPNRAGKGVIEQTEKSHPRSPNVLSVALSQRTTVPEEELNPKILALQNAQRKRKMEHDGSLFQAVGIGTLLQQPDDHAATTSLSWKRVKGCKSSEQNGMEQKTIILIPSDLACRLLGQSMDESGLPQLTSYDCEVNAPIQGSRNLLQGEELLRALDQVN

Compound | IC50 [3] | further results
COc1ccc(S(=O)(=O)N(Cc2ccc3c(c2)C=CC(C)(C)O3)c2ccccc2)cc1OC | – | inhibition [1]: inactive; HIF1 inhibition activity call (active/inactive) [2]: Active
COc1ccc(S(=O)(=O)N(Cc2ccc3c(n2)C=CC(C)(C)O3)C2CCCCC2)cc1OC | 0.8 µM | –
COc1ccc(S(=O)(=O)N(Cc2cnc3c(c2)C=CC(C)(C)O3)c2ccccc2)cc1OC | 2.5 µM | –
CCCCS(=O)(=O)N(Cc1ccc2c(n1)C=CC(C)(C)O2)c1ccccc1 | 5 µM | –
COc1ccc(S(=O)(=O)N(Cc2ccc3c(c2)CC(C)(C)O3)C2CCCCCC2)cc1OC | 9.1 µM | –
Cc1ccc(N(C)Cc2ccc3c(c2)C=CC(C)(C)O3)c(C)c1 | 2.6 µM | –
CC(C)C[C@H](NC(=O)[C@H](Cc1ccccc1)NC(=O)c1cnccn1)B(O)O | – | inhibition [1]: Active
COc1ccc(S(=O)(=O)N(CCC(C)C)Cc2ccc3c(c2)C=CC(C)(C)O3)cc1OC | 1.6 µM | –
COc1ccc(S(=O)(=O)N(Cc2cnc3ccccc3c2)c2ccccc2)cc1OC | 3.5 µM | –
CC1(C)C=Cc2nc(CN(c3ccccc3)S(=O)(=O)c3ccc4c(c3)OCO4)ccc2O1 | 6.5 µM | –
COc1ccc(S(=O)(=O)N(Cc2ccc3c(c2)C=CC(C)(C)O3)C2CC2)cc1OC | 1.5 µM | –
COc1ccc(N(Cc2ccc3c(n2)C=CC(C)(C)O3)S(=O)(=O)c2ccc(OC)c(OC)c2)cc1OC | > 25 µM | –
COc1ccc(S(=O)(=O)N(Cc2ccc3c(n2)C=CC(C)(C)O3)C2CCCCCCC2)cc1OC | 0.7 µM | –
CCCCN(Cc1ccc2c(n1)C=CC(C)(C)O2)S(=O)(=O)c1ccc(OC)c(OC)c1 | 0.9 µM | –
COc1ccc(S(=O)(=O)N(Cc2ccc3c(c2)C=CC(C)(C)O3)C2CCCC2)cc1OC | 0.5 µM | inhibition [1]: Active; HIF1 inhibition activity call (active/inactive) [2]: Active
CC1(C)C=Cc2cc(CNc3ccc(C(=O)O)cc3)ccc2O1 | > 25 µM | –
COc1ccc(S(=O)(=O)N(Cc2ccc3c(n2)C=CC(C)(C)O3)c2ccccc2)cc1OC | 1.3 µM | –
C#CCN(Cc1ccc2c(c1)C=CC(C)(C)O2)S(=O)(=O)c1ccc(OC)c(OC)c1 | 1.3 µM | –
CC(C)CS(=O)(=O)N(Cc1ccc2c(n1)C=CC(C)(C)O2)c1ccccc1 | 0.9 µM | –

Compound | IC50 [3] | further results
COc1ccc(NCc2ccc3c(c2)C=CC(C)(C)O3)cc1OC | 3 µM | –
COc1ccc(S(=O)(=O)N(Cc2ccc3c(n2)C=CC(C)(C)O3)c2ccc3c(c2)CCCC3)cc1OC | 6.2 µM | –
CC1(C)C=Cc2nc(CN(c3ccccc3)S(=O)(=O)c3ccc4c(c3)OCCO4)ccc2O1 | 0.9 µM | –
CC1(C)C=Cc2cc(CN(c3ccccc3)S(=O)(=O)c3ccc(Br)cc3OC(F)(F)F)ccc2O1 | > 25 µM | –
COc1ccc(S(=O)(=O)N(Cc2ccc3c(n2)C=CC(C)(C)O3)C2CCCCCC2)cc1OC | 6.6 µM | –
CC1(C)C=Cc2nc(CN(c3ccccc3)S(=O)(=O)C3CCCCC3)ccc2O1 | 0.4 µM | –
COc1ccc(S(=O)(=O)N(Cc2ccc3c(c2)CC(C)(C)O3)C2CCCCC2)cc1OC | 8.2 µM | –
COc1ccc(S(=O)(=O)N(Cc2ccc3c(n2)C=CC(C)(C)O3)C2CCCC2)cc1OC | 0.6 µM | –
COc1ccc(S(=O)(=O)N(Cc2cnc3c(c2)C=CC(C)(C)O3)C2CCCCC2)cc1OC | > 25 µM | –
Cc1cc(C)cc(S(=O)(=O)N(Cc2ccc3c(c2)C=CC(C)(C)O3)c2ccccc2)c1 | 0.5 µM | –
CCC1(C)C=Cc2cc(CN(c3ccccc3)S(=O)(=O)c3ccc(OC)c(OC)c3)ccc2O1 (stereo not drawn) | 2.2 µM | –
COc1c(C(C)n2cnc3ncccc32)ccc2c1C=CC(C)(C)O2 (stereo not drawn) | – | inhibition [1]: inactive; HIF1 inhibition activity call (active/inactive) [2]: Active
COc1ccc(S(=O)(=O)N(Cc2ccc3c(c2)C=CC(C)(C)O3)C(C)C)cc1OC | 3.1 µM | –
COc1ccc(S(=O)(=O)N(Cc2ccc3c(c2)CC(C)(C)O3)c2ccccc2)cc1OC | 0.306 µM | inhibition [1]: Active; HIF1 inhibition activity call (active/inactive) [2]: Active; Ratio IC50 (LN229): > 2
COc1ccc(S(=O)(=O)N(Cc2cc3c(cn2)OC(C)(C)C=C3)c2ccccc2)cc1 | 1.4 µM | –
CC1(C)C=Cc2cc(CNc3ccccc3Br)ccc2O1 | > 25 µM | –
COc1ccc(N(C)Cc2ccc3c(c2)C=CC(C)(C)O3)cc1OC | 5 µM | –
CC(C)S(=O)(=O)N(Cc1ccc2c(n1)C=CC(C)(C)O2)c1ccccc1 | 13.4 µM | –

Continued, in another order:

IC50 [3] | Compound | further results
2.1 µM | CC1(C)C=Cc2cc(CN(c3ccccc3)S(=O)(=O)c3cc(Cl)ccc3Cl)ccc2O1 | –
4 µM | COc1ccc(S(=O)(=O)N(Cc2ccc3c(c2)C=CC(C)(C)O3)C2CCCCC2)cc1OC | –
5.8 µM | CC(C)c1ccc(S(=O)(=O)N(Cc2cc3c(cn2)OC(C)(C)C=C3)C2CCCCC2)cc1 | –
3.4 µM | C=CCN(Cc1ccc2c(c1)C=CC(C)(C)O2)S(=O)(=O)c1ccc(OC)c(OC)c1 | –
1.5 µM | COc1ccc(S(=O)(=O)N(Cc2ccc3c(c2)CC(C)(C)O3)C(C)C)cc1OC | –
8.5 µM | CC1(C)C=Cc2cc(CNc3ccccn3)ccc2O1 | –
0.378 µM | COc1ccc(S(=O)(=O)N(Cc2ccc3c(c2)CC(C)(C)O3)C2CCCC2)cc1OC | inhibition [1]: inactive; HIF1 inhibition activity call (active/inactive) [2]: Active
3.4 µM | CC1(C)C=Cc2nc(CN(c3ccccc3)S(=O)(=O)c3ccc(-c4ccccc4)cc3)ccc2O1 | –
3.3 µM | CCCCN(Cc1ccc2c(c1)C=CC(C)(C)O2)S(=O)(=O)c1ccc(OC)c(OC)c1 | –
8.4 µM | CN(Cc1ccc2c(c1)C=CC(C)(C)O2)c1ccccn1 | –
> 25 µM | Cc1ccc(NCc2ccc3c(c2)C=CC(C)(C)O3)c(C)c1 | –
3.5 µM | COc1ccc(S(=O)(=O)N(Cc2ccc3c(c2)C=CC(C)(C)O3)C(C)(C)C)cc1OC | –
0.28 µM | COc1ccc(S(=O)(=O)N(Cc2ccc3c(n2)C=CC(C)(C)O3)C2CCC2)cc1OC | inhibition [1]: inactive; HIF1 inhibition activity call (active/inactive) [2]: Active; Ratio IC50 (LN229): > 2
5.7 µM | COc1ccc(S(=O)(=O)N(Cc2ccc3c(n2)C=CC(C)(C)O3)c2ccc(F)cc2)cc1OC | –
> 25 µM | CC1(C)C=Cc2cc(CNc3ccccc3F)ccc2O1 | –
6.4 µM | CCCS(=O)(=O)N(Cc1ccc2c(n1)C=CC(C)(C)O2)c1ccccc1 | –
1.8 µM | CC1(C)C=Cc2cc(CN(c3ccccc3)S(=O)(=O)c3ccc([N+](=O)[O-])cc3)ncc2O1 | –
0.478 µM | CCCCN(Cc1ccc2c(c1)CC(C)(C)O2)S(=O)(=O)c1ccc(OC)c(OC)c1 | inhibition [1]: inactive; HIF1 inhibition activity call (active/inactive) [2]: Active
1.1 µM | COc1ccc(S(=O)(=O)N(Cc2cc3c(cn2)OC(C)(C)C=C3)C2CCCCC2)cc1OC | –
0.9 µM | CC1(C)C=Cc2nc(CN(c3ccccc3)S(=O)(=O)c3cccc4cccnc34)ccc2O1 | –
0.6 µM | COc1ccc(S(=O)(=O)N(Cc2ccc3c(c2)C=CC(C)(C)O3)c2ccccc2)cc1 | –
> 25 µM | CC1(C)C=Cc2nc(CN(c3ccccc3)S(=O)(=O)C3CC3)ccc2O1 | –
